Measurements pooled from the literature.
Each line is one published result; the experiments were not run side by side.
Target: Serine/threonine-protein kinase 10 (STK10, Homo sapiens, UniProt O94804)

CCN(CC)CCNC(=O)c1c(C)[nH]c(/C=C2\C(=O)Nc3ccc(F)cc32)c1C
inhibition (enzyme activity; inhibitor; 0.3 µM): 37%

CC/C(=N\NC(=O)NCc1cccc(O)c1)c1ccc(O)c(C)c1O
inhibition (enzyme activity; inhibitor; 0.1 µM): 1%

O=C1CCc2cc(Nc3cc(OC4CCOCC4)c([N+](=O)[O-])cc3Cl)ccc2N1
remaining binding (cell-free assay; competition with immobilised ligand; 1 µM): 100%

CCN1CCN(Cc2ccc(NC(=O)c3ccc(C)c(/C=C/c4cnc5[nH]ccc5c4OC)c3)cc2C(F)(F)F)CC1
inhibition (target engagement in cells; inhibitor; chemoproteomics; A-375; 0.5 µM): -69.1%

CNC(=O)c1cc2c(Oc3ccc(NC(=O)C4(C(=O)Nc5ccc(F)cc5)CC4)cc3)ccnc2cc1OC
inhibition (enzyme activity; inhibitor; radiometric; 1 µM): 75%

CNCc1ccccc1-c1csc([C@H](C)Nc2nc(C)nc3cc(OC)c(OC)cc23)c1
remaining binding (cell-free assay; competition with immobilised ligand; 1 µM): 100%

Cc1ccc(NC(=O)c2ccc(C)c(C(F)(F)F)c2)cc1C#Cc1nn(C2CCC(O)CC2)c2ncnc(N)c12 (centres unmarked)
remaining signal (cell-free assay; 10 µM): 16%

COc1cc2nccc(Oc3ccc(NC(=O)Nc4ccc(F)cc4F)c(F)c3)c2cc1OC
ΔTm (thermal stability; DSF; 10 µM): > 10 °C

NS(=O)(=O)c1cc(NC(=O)Cc2ccccc2)ccc1Oc1cccc(Cl)c1
remaining binding (cell-free assay; competition with immobilised ligand; 1 µM): 65%

CNC(=O)c1cc(Oc2ccc(NC(=O)Nc3ccc(Cl)c(C(F)(F)F)c3)cc2)ccn1
inhibition (enzyme activity; inhibitor; 10 µM): 88%

CC(C)c1ccc(NC(=O)c2cccs2)c(-c2nc3ccccc3[nH]c2=O)c1
activity vs control (enzyme activity; inhibitor; 1 µM): 103%

O=C1Nc2ccc(Cl)cc2C1=Cc1cc(Cl)c(O)c(Cl)c1
remaining signal (cell-free assay; 0.5 µM): 77.1%

Nc1cnc(N2CCc3cc(S(=O)(=O)Nc4c(F)cc(Cl)cc4F)cc(N4CCCC4=O)c32)nc1
remaining binding (cell-free assay; competition with immobilised ligand; 1 µM): 100%

N#CCCc1ccc2c(c1)-c1[nH]c3ccc([N+](=O)[O-])cc3c1CC(=O)N2
remaining signal (cell-free assay; 0.5 µM): 74.1%

CCOCCn1cc(C(=O)Nc2ccc(-n3nc(-c4cccnc4)cc3C(F)(F)F)cn2)ccc1=O
remaining binding (cell-free assay; competition with immobilised ligand; 1 µM): 100%

Cc1ccc(C(=O)Nc2ccc(CN3CCN(C)CC3)c(C(F)(F)F)c2)cc1C#Cc1cnc2cccnn12
remaining activity (enzyme activity; inhibitor; 23.5 nM): 0.05%

Cc1c[nH]c2nccc(Oc3c(F)cc(Nc4cc(Cl)nc(N)n4)cc3F)c12
remaining binding (cell-free assay; competition with immobilised ligand; 0.1 µM): 100%

C#Cc1cccc(Nc2ncnc3cc(OCCOC)c(OCCOC)cc23)c1
remaining signal (cell-free assay; 0.5 µM): 20.3%

CCN1CCN(Cc2ccc(NC(=O)c3ccc(C)c(Oc4ccnc5[nH]ccc45)c3)cc2C(F)(F)F)CC1
inhibition (target engagement in cells; inhibitor; chemoproteomics; Huh-7; 1 µM): -148%

Cc1cnc(NC2CCOCC2)nc1-n1cnc(C(=O)NC(CN)c2cc(F)cc(Cl)c2)c1 (centres unmarked)
remaining activity (enzyme activity; inhibitor; radiometric; 1 µM): 87%

Cc1sc(C(=O)NC2COC2)cc1-n1cc(NC(=O)Nc2c(F)cccc2Cl)cn1
remaining activity (enzyme activity; inhibitor; 10 µM): 96.4%

O=C1NC(=O)c2cc(Nc3ccc(F)cc3)c(Nc3ccc(F)cc3)cc21
remaining signal (cell-free assay; 0.5 µM): 79.2%

Cn1nc(C(F)(F)F)cc1-c1cnc(N2CCc3cc(S(=O)(=O)Nc4c(F)cc(Cl)cc4F)cc(N4CCCC4=O)c32)nc1
remaining binding (cell-free assay; competition with immobilised ligand; 1 µM): 94%
